ChEMBL document CHEMBL1143369, “Guanidine and 2-aminoimidazoline aromatic derivatives as alpha2-adrenoceptor ligands: searching for structure-activity relationships” (J Med Chem, 2009)
Active and inactive are the calls of the source. The calls are words filed in the database; no cut-off is given here.

Columns and labels:
[1] = target: T1, Adrenergic receptor alpha-2 (Homo sapiens, UniProt P08913+P18825+P18089); assay: Agonist activity at alpha2 adrenoceptor in human cortical membrane after 2 hrs by [35S]GTPgammaS binding assay; format: functional, cell membranes
T1 sequence (P08913 whole entry): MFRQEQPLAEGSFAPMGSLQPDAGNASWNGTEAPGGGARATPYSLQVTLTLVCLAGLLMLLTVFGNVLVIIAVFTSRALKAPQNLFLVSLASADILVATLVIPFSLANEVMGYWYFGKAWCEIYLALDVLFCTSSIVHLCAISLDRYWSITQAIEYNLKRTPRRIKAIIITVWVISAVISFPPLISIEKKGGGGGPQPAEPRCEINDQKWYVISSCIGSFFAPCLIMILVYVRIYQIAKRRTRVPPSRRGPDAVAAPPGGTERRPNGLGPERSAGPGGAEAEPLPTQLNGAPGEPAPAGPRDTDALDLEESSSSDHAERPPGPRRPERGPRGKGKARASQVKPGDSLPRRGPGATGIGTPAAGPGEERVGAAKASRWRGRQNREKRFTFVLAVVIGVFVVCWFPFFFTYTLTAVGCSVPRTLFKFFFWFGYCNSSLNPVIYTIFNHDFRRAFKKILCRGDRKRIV
T1 sequence (P18825 whole entry): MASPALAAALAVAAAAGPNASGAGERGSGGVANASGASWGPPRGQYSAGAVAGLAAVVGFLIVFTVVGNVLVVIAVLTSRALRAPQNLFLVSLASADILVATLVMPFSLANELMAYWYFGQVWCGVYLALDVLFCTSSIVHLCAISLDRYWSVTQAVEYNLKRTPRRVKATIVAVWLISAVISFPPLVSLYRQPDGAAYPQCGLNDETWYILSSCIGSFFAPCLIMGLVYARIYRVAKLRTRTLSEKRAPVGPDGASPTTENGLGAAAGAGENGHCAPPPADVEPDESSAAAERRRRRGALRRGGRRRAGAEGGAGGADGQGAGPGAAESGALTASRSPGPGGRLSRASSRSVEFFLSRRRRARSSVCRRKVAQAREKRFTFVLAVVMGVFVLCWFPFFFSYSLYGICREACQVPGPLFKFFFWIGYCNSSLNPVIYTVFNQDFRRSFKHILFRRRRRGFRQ
T1 sequence (P18089 whole entry): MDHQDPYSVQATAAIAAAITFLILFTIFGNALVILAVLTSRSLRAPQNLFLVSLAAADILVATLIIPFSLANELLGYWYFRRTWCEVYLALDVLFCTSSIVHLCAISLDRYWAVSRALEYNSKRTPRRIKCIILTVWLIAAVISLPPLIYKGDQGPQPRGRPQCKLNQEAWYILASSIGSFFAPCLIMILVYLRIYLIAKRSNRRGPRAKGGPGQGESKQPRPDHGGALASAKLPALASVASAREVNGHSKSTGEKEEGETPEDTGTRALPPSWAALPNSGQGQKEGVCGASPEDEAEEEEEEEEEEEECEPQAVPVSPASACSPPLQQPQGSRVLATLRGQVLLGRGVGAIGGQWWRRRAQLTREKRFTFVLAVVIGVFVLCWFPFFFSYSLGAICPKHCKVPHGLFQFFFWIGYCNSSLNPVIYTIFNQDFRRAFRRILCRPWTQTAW

[2] = target: T1, Adrenergic receptor alpha-2; assay: Displacement of [3H]RX821002 from alpha2 adrenoceptor in human prefrontal cortex neural membrane after 30 mins by liquid scintillation spectrometry; format: tissue-based
[3] = target: T2, Adrenergic receptor alpha-2 (Homo sapiens) (UniProt P08913+P18825+P18089); assay: Intrinsic activity at alpha2 adrenoceptor in human cortical membrane at 0.0001 to 1000 uM after 2 hrs by [35S]GTPgammaS binding assay relative to UK-14304; format: functional, cell membranes
Summary of the method: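 Human postmortem PFC membranes (40 µg protein) incubated 2 h at 30 °C with 0.5 nM [35S]GTPγS in buffer of EGTA, MgCl2, 100 mM NaCl, GDP and Tris-HCl pH 7.4. Compound tested at 8 concentrations (10^-10 to 10^-3 M). Bound label collected by GF/C filtration.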

Rattus norvegicus [4] = assay: Antidepressant activity in Sprague-Dawley rat assessed as increase in extracellular noradrenaline level in prefrontal cortex at 1 uM administered locally by microdialysis measured after every 70 mins by HPLC; format: functional, organism-based
Summary of the method: (§1)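 Male Sprague-Dawley rats (250-300 g), freely moving, with a PFC probe implanted under chloral hydrate 20-24 h earlier. Perfused with aCSF pH 7.4 at 1 µL/min. Drug dissolved in aCSF and reverse-dialysed for 70 min at each step of 1, 10 and 100 µM. Dialysate sampled every 35 min, NA measured by HPLC with amperometric detection at +650 mV. Values are % of mean of 3 basal samples, ANOVA versus aCSF controls.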

Rattus norvegicus [5] = assay: Antidepressant activity in Sprague-Dawley rat assessed as increase in extracellular noradrenaline level in prefrontal cortex at 1 to 100 uM administered locally by microdialysis measured after every 70 mins by HPLC; format: functional; summary of the method: as §1
Rattus norvegicus [6] = assay: Antidepressant activity in Sprague-Dawley rat assessed as increase in extracellular noradrenaline level in prefrontal cortex at 10 mg/kg, ip […] by HPLC; format: functional; details: route intraperitoneal
[7] = target: T2, Adrenergic receptor alpha-2 (Homo sapiens); assay: Antagonist activity at alpha2 adrenoceptor in human prefrontal cortex neural membrane at 10 uM assessed as rightwards shift in UK-14304 EC50 by [35S]GTPgammaS binding assay; format: functional, tissue-based
Summary of the method: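 Human postmortem prefrontal cortex P2 membranes (40 µg protein) incubated 120 min at 30 °C with shaking in 0.5 nM [35S]GTPγS, 1 mM EGTA, 3 mM MgCl2, 100 mM NaCl, GDP, Tris-HCl pH 7.4. Nonspecific binding with 10 µM unlabeled GTPγS.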

Rattus norvegicus [8] = assay: Antidepressant activity in Sprague-Dawley rat assessed as increase in extracellular noradrenaline level in prefrontal cortex at 100 uM administered locally by microdialysis measured after every 70 mins by HPLC; format: functional; summary of the method: as §1

| SMILES | EC50 [1] | pKi [2] | Emax [3] | Activity (Rattus norvegicus [4]) | Emax (Rattus norvegicus [5]) | Activity (Rattus norvegicus [6]) | Activity [7] | Emax (Rattus norvegicus [8]) |
| --- | --- | --- | --- | --- | --- | --- | --- | --- |
| CCN(C)c1ccc(NC(=N)N)cc1 | 16.2 µM | 7.12 | 92% |  |  |  |  |  |
| CNc1ccc(NC2=NCCN2)cc1 | 61.4 µM | 7.27 | 98% |  |  |  |  |  |
| CCC(CC)c1ccc(NC(=N)N)cc1 | 38.7 µM |  | 89% |  |  |  |  |  |
| CCNc1ccc(NC2=NCCN2)cc1 | 59.3 µM | 6.75 | 95% |  |  |  |  |  |
| CCN(C)c1ccc(NC2=NCCN2)cc1 | 1.9 µM | 7.38 | 103% |  |  |  |  |  |
| COC1(C2=NCCN2)COc2ccccc2O1 (centres undefined) |  | 9.04 |  | Active | 290% |  |  |  |
| CNc1ccc(NC(=N)N)cc1 | 82.3 µM | 6.95 | 87% |  |  |  |  |  |
| CCNc1ccc(NC(=N)N)cc1 |  | 6.58 |  |  |  | 161% | Active | 304% |
